Measurements taken from PubChem BioAssay AID1800 (The Scripps Research Institute Molecular Screening Center, 2009).
The whole screen tested about 290,000 compounds, of which about 1,600 (0.55%) were called active. The sample holds actives, similar compounds and a random draw of the others, so the mix is not that of the screen. Unmarked numbers belong to inactive results.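 How the source made its calls: active means inhibition above the mean of all tested compounds plus 3 SD, set per campaign (cut at about 35% in these data); inactive means the rest.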

tested on: Hepatitis C virus NS3 helicase; experiment: HCV NS3 DNA unwinding blockers – biochemical, Cy5 molecular beacon fluorescence, primary screen (AID 1800); conditions: at 10.9 µM, active compounds read high;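 further: 0% = DMSO wells and 100% = thioflavine S control wells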
Outline: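 Control set: DMSO versus 110 µM thioflavine S; Material: NS3 helicase fragment of HCV; Measured by: Cy5 fluorescence at 0 and 60 min, beacon hairpin quenching; Read-out basis: percent inhibition from t60/t0 fluorescence ratio; Times: reaction time 60 min, 25 °C; Repeats: single replicate; Compound dosing: single dose, 10.9 µM nominal final, DMSO 0.8% final.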

CN(C)S(=O)(=O)c1cccc(-c2nn(-c3ccccc3)cc2/C=C2\SC(=S)N(CC(=O)O)C2=O)c1 was tested. Which inhibition did it give?
Its inhibition is 9.49%.

Which inhibition does the source give for CC(=O)c1cccc(NC(=S)N2CCN(S(C)(=O)=O)CC2)c1 here?
Its inhibition is -3.09%.

Cc1cccc(N2CCN(C(=O)CCS(=O)(=O)c3ccc4c(c3)NC(=O)C(C)S4)CC2)c1C (stereo not given) was tested. Which inhibition did it give?
The inhibition was -0.36%.

For Cc1cccc(C)c1-n1c(C)cc(/C=C2\C(=O)NN(c3ccccc3)C2=O)c1C, which inhibition is on record?
Its inhibition is 9.92%.

With COc1ccccc1NC(=O)Nc1nnc(Cc2ccc(F)cc2)s1 as the compound, how does the inhibition read?
Its inhibition is -6.22%.

CCc1ccc(NC(=O)Nc2ccncc2)cc1 was tested. Which inhibition did it give?
The inhibition was -8.08%.

For CCc1noc(C)c1C(=O)N1CCCC(N2CCN(c3ccc(F)cc3)CC2)C1 (stereo not given), which inhibition is on record?
Its inhibition is 8.93%.

Which inhibition does the source give for Cc1ccc(S(=O)(=O)NCCCn2ccnc2)cc1C(=O)NC(C)C here?
Its inhibition is -0.51%.

How did the inhibition turn out when CN(c1ccccc1)c1ccc(/C=c2\s/c(=C(/C#N)C(=O)C(C)(C)C)n(Cc3ccco3)c2=O)cc1 was run?
Its inhibition is 37% (active).

How did the inhibition turn out when O=C(NCc1ccccn1)c1ccc2nc(-c3ccco3)c(-c3ccco3)nc2c1 was run?
The inhibition was 31.3%.

For CC(C)(C)NC(=O)CSc1nnc(NC(=O)CCc2ccccc2)s1, which inhibition is on record?
The inhibition was -6.73%.

COc1cc(/C=C2/C(=O)NN(c3cccc(Cl)c3)C2=O)cc(Br)c1O was tested. Which inhibition did it give?
Its inhibition is 64.2% (active).

Which inhibition does the source give for Cc1ccccc1CCNC(=O)C1CCC(=O)N(Cc2ccc(Cl)cc2)C1 (stereo not given) here?
The inhibition was -13.2%.

Which inhibition does the source give for COc1ccc(/C=C(/NC(=O)c2ccco2)C(=O)Nc2ccc(C(C)=O)cc2)cc1 here?
The inhibition was 2.61%.

CC1(C)NC(=O)N(CCCCSc2ccc(Cl)cc2)C1=O was tested. Which inhibition did it give?
The inhibition was -1.4%.

Cc1occc1C(=O)N/N=C/c1ccc(-c2cccc([N+](=O)[O-])c2)o1 was tested. Which inhibition did it give?
The inhibition was 45.3% (active).

COc1ccc(S(=O)(=O)N(C)CC(=O)N2CCCC2)cc1 was tested. Which inhibition did it give?
Its inhibition is -9.23%.

How did the inhibition turn out when Cn1ncc2c(N3CCCCC3)nc(NCCCO)nc21 was run?
Its inhibition is 5.11%.

With O=C1OC(c2ccc(Cl)cc2)=N/C1=C\c1cccnc1 as the compound, how does the inhibition read?
Its inhibition is 5.47%.

How did the inhibition turn out when Cc1cccc(NC(=O)c2sc3nc4c(c(-c5ccco5)c3c2N)CCC4)c1 was run?
The inhibition was 93% (active).

With COC(=O)c1ccc(/C=C2/C(=O)Oc3ccccc32)cc1 as the compound, how does the inhibition read?
Its inhibition is 4.46%.

How did the inhibition turn out when COc1ccc(NC(=O)CCN2C(=O)/C(=C/c3ccc4c(c3)OCO4)SC2=S)cc1 was run?
The inhibition was -4.44%.

Which inhibition does the source give for Cc1cc(C)n(CCC(=O)N2CCN(S(=O)(=O)c3ccc(C)c(C)c3)CC2)n1 here?
The inhibition was -5.54%.

Which inhibition does the source give for CCOC(=O)c1c(-c2ccccc2)oc2cc(Br)c(O)cc12 here?
The inhibition was -8.03%.

O=C(CN1CCN(c2ccc(O)cc2)CC1)Nc1cc(S(=O)(=O)N2CCOCC2)ccc1Cl was tested. Which inhibition did it give?
Its inhibition is 13.6%.

For COc1cccc(NCCC(=O)c2cccc([N+](=O)[O-])c2)c1, which inhibition is on record?
Its inhibition is 2.63%.

Which inhibition does the source give for CC(=O)c1ccccc1OCc1ccc(C(=O)c2ccccc2)cc1 here?
The inhibition was -8.3%.

How did the inhibition turn out when CC(=O)N1c2ccc(S(=O)(=O)N(C)CC(=O)N(C)Cc3ccccc3)cc2CC1C (stereo not given) was run?
Its inhibition is -2.38%.

For CC1=C(C(=O)OCC2CCCCC2)C(c2ccc(F)cc2)NC(=O)N1 (stereo not given), which inhibition is on record?
The inhibition was 0.43%.

O=C(CCl)NNc1cccc(Cl)n1 was tested. Which inhibition did it give?
Its inhibition is 60.9% (active).

For COc1cc(C(=O)Nc2oc(-c3ccccc3)c(-c3ccccc3)c2C#N)cc(OC)c1OC, which inhibition is on record?
The inhibition was -0.57%.

How did the inhibition turn out when O=C(c1ccc(F)cc1)n1c(=S)nc2ccccn21 was run?
The inhibition was 12%.

COc1cc2c(cc1OC)CN(CC(=O)Nc1ccc(F)cc1)CC2 was tested. Which inhibition did it give?
Its inhibition is -2.51%.

Which inhibition does the source give for Cc1[nH]n(C(N)=S)c(=O)c1N=Nc1ccc(Cl)cc1Cl here?
The inhibition was 44.7% (active).

With COc1ccc(NC(=O)CN2C(=O)CSc3ccc(S(=O)(=O)N4CCC(C)CC4)cc32)cc1 as the compound, how does the inhibition read?
The inhibition was -2.68%.

For O=C(CCCN1C(=O)/C(=C/c2ccco2)SC1=S)Nc1ccccc1, which inhibition is on record?
Its inhibition is 34.7%.

Which inhibition does the source give for CC(C)=N/N=C1/NC(=O)C(Cc2ccccc2)S1 (stereo not given) here?
Its inhibition is 12.1%.

For CCN(CC)CCOc1ccc2c(c1)C(=NNC(=O)c1ccccn1)c1cc(OCCN(CC)CC)ccc1-2, which inhibition is on record?
The inhibition was 41% (active).

CCOc1ccc(C2C3=C(CCCC3=O)N(CC(=O)O)C3=C2C(=O)CCC3)cc1 was tested. Which inhibition did it give?
Its inhibition is 59.8% (active).

How did the inhibition turn out when O=C(c1ccco1)N1CCN(C(=S)Nc2cc(F)cc(F)c2)CC1 was run?
The inhibition was -5.92%.

How did the inhibition turn out when Cc1ccc(/C=C/C(=O)Nc2ccc([N+](=O)[O-])c(NC(=O)/C=C/c3ccc(C)o3)c2)o1 was run?
Its inhibition is 46.7% (active).

For CCCn1c(C2CCCN2c2nc(-c3ccc(C)cc3)cs2)nc2cc(Cl)c(N3CCCCC3)cc21 (stereo not given), which inhibition is on record?
Its inhibition is 35.5%.

Which inhibition does the source give for CC1CCN(S(=O)(=O)c2ccc(NC(=O)C3CC(=O)N(c4ccccc4)C3)cc2)CC1 (stereo not given) here?
The inhibition was -43.1%.

How did the inhibition turn out when COc1cc(-c2nn3c(-c4cccc(C)c4)nnc3s2)cc(OC)c1OC was run?
Its inhibition is 12.9%.

O=C(O)c1ccc(/C=N/Nc2nc(N3CCCCC3)nc(N3CCCCC3)n2)cc1 was tested. Which inhibition did it give?
The inhibition was 3.13%.

Cc1ccc(C(=O)CSc2ccccc2C(=O)O)cc1 was tested. Which inhibition did it give?
The inhibition was 2.55%.

With CC(C)C1Cc2c(sc3c2c(=O)n(-c2ccccc2)c2nncn32)CO1 (stereo not given) as the compound, how does the inhibition read?
The inhibition was 1.09%.

Which inhibition does the source give for Cc1cc(NC(=O)CSc2nnc(Nc3ccccc3F)s2)no1 here?
The inhibition was -0.95%.

With NC(=O)C1CCN(CC(O)CSc2ccc(F)cc2)CC1 (stereo not given) as the compound, how does the inhibition read?
The inhibition was 3.59%.

With CCOC(=O)c1ccccc1N1C(=O)C2Sc3[nH]c(=O)sc3C(/C=C/c3ccccc3)C2C1=O (stereo not given) as the compound, how does the inhibition read?
The inhibition was 37.9% (active).

Which inhibition does the source give for COc1ccc(/C=C/C(=O)c2cc(Br)ccc(=O)c2O)cc1 here?
Its inhibition is 45.2% (active).

Which inhibition does the source give for O=C(Nc1nnc(-c2ccc(F)cc2)s1)c1c(F)cccc1Cl here?
Its inhibition is -8.63%.

CC(=O)Nc1ccc(C(=O)N(C2=NC(C)CS2)c2ccc(Cl)cc2)cc1 (stereo not given) was tested. Which inhibition did it give?
The inhibition was -10.2%.

How did the inhibition turn out when CCCCOC(=O)Nc1nnc(CC(=O)NCc2ccccc2)s1 was run?
Its inhibition is 8.31%.

How did the inhibition turn out when Cc1ccc(CSCC(N)C(=O)O)cc1 (stereo not given) was run?
Its inhibition is 0.78%.

For Cc1ccc(OCc2cc(C(=O)N(C)CCn3ccnc3C)no2)cc1C, which inhibition is on record?
Its inhibition is -14.7%.

With O=C(N/N=C/c1ccco1)c1csc2c1CCCC2 as the compound, how does the inhibition read?
The inhibition was 42.9% (active).

With Cc1ccc2nc3c(cc(C(=O)NCCc4ccccc4)c(=N)n3CC3CCCO3)c(=O)n2c1 (stereo not given) as the compound, how does the inhibition read?
Its inhibition is -6.17%.

For Cc1ccc(-n2nc3c(=O)n(C(C)C(=O)NCc4ccc5c(c4)OCO5)nc(C)c3c2C)cc1 (stereo not given), which inhibition is on record?
Its inhibition is 4.33%.

NC(=O)c1sc2nc3c(c(-c4ccccc4)c2c1N)CCC3 was tested. Which inhibition did it give?
The inhibition was 1.99%.

O=C1CC(N2CCN(c3ccc(F)cc3)CC2)C(=O)N1c1ccccc1 (stereo not given) was tested. Which inhibition did it give?
The inhibition was -13.4%.

For COc1ccc(CN(C)C(C)C(=O)NC2CCCc3ccccc32)cc1 (stereo not given), which inhibition is on record?
The inhibition was -16.3%.

For CN1CCN(C(=O)c2cnn(-c3ccccc3)c2NC(=O)c2ccc([N+](=O)[O-])cc2)CC1, which inhibition is on record?
The inhibition was 5.97%.

For Cc1cccc(CCNS(=O)(=O)c2ccc3c(c2)NC(=O)CO3)c1, which inhibition is on record?
Its inhibition is -2.06%.

CC(NS(=O)(=O)c1ccc(OCC(=O)N2CCCC2)cc1)c1ccccc1 (stereo not given) was tested. Which inhibition did it give?
Its inhibition is -5.83%.
